We go through 13 molecules from PubChem BioAssay.

A short description of assay [1]: inhibitors of TNFa-induced NFkB p65 translocation, primary screen, imaging, HUVEC, MLSMR starter and 10KST1 sets (AID 438;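 active = inhibition above 20% together with a positive visual image hit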;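 note: compound added about 3h40 before a 20 min TNFalpha stimulation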;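 for inhibition: signal is the nuclear over cytoplasmic p65 intensity ratio per well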). Conditions: HUVEC TNFa-induced p65 nuclear translocation; cell count: measured here: nuclei count (cytotoxicity indicator), at 2.08 µM; inhibition: at 2 µM, stronger effect = higher value, 0% TNFa-plus-vehicle, 100% no-TNFa wells.
The nature of assay [2]: endothelial E-selectin expression blockers – imaging, HUVEC, immunofluorescence, MLSMR starter and 10KST1 sets, primary screen (AID 487).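 For inhibition: signal is fraction of cell area covered by stained E-selectin grains.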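 For nuclei count: 100% = median nuclei count of all wells on the same plate.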 As to conditions: HUVEC TNFalpha-induced E-selectin immunofluorescence imaging, at 2 µM; inhibition: stronger effect = higher value; nuclei count: measured here: cell number, toxicity.
Assay [3] in a line: Primary imaging screen for DUSP6 inhibitors that restore phospho-Erk in transfected HeLa cells, chemical complementation (AID 609;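 active = compounds giving at least 50% inhibition in the cell-based MKP-3 phosphatase rescue imaging test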;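 for inhibition: phospho-Erk level distribution per well compared with pooled transfected vehicle control wells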). Conditions: HeLa MKP-3 transfected, phospho-Erk imaging KS statistic, at 10 µM, cells stimulated with TPA for 15 min.
For assay [4], the target named is Dual specificity protein phosphatase 6 (Homo sapiens) (UniProt Q16828). The description is as above. As to conditions: HeLa MKP-3 transfected, phospho-Erk imaging KS statistic; at 10 µM; stronger effect = higher value; cells stimulated with TPA for 15 min.
The target of assay [5] is Voltage-gated potassium channel subunit beta-2 (Rattus norvegicus) (UniProt P62483). As to the kind of experiment: inhibitors of rat Kvbeta2 reductase activity – biochemical, NADPH fluorescence, primary screen (AID 622;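 active = fluorescence slope higher than the sample average by over 3 SD, cut at about -0.22 in these data, passing the limit was not always enough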;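 note: slope of raw intensity against log time taken from 70 to 1610 s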). As to conditions: recombinant KvBeta, 4-cyanobenzaldehyde reduction, at 10 µM, stronger effect = higher value.
For assay [6] the target is unchanged. As to the kind of experiment: enhancers of rat Kvbeta2 NADPH turnover – biochemical, NADPH fluorescence, primary screen (AID 623;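 active = NADPH fluorescence slope more negative than the mean of all samples by about 3 SD, 99.7% confidence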;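 note: fluorescence intensity change per second fitted from 20 to 320 s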). As to conditions: Recombinant KvBeta, NADPH fluorescence decrease slope, 10 min; at 10 µM; stronger effect = lower value.
The target in assay [7] is Alpha-2C adrenergic receptor (Homo sapiens) (UniProt P18825). As to the kind of experiment: compounds altering alpha2C-coupled GIRK flux – cell-based, HEK293 alpha2C/GIRK1/2, thallium flux, primary screen (AID 624;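 active = fluorescence slope after compound addition differing from the mean of all screened samples at 99.7% confidence, in either direction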;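 note: slope of fluorescence ratio to pre-addition baseline per second over 15 to 24 s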). As to conditions: thallium flux BTC fluorescence, at 10 µM, actives lie on both sides.
Assay [8] in a line: inhibitors of larval lipid processing in zebrafish, primary screen, whole organism, PED6 fluorescence, gall bladder and intestine (AID 686;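 active = a full or partial loss of lipid-probe fluorescence in the fish gall bladder, intestine or both, judged by eye; inactive = no fluorescence loss, or compound toxic to the fish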;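 note: larvae 5 to 7 days old with five fish per well; signal comes from phospholipase A2 cleavage of quenched PED6 carried via bile; overnight exposure to compound and PED6 before scoring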). Conditions: Zebrafish larvae PED6 lipid processing, fluorescence scoring; screened at 20 µM (by protocol). The procedure, abridged:
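Test system – live zebrafish larvae aged 5-7 days, whole organism · Buffer or medium – E3 fish medium · Reagent – quenched phospholipase substrate PED6, 100 nM final, ingested by larvae · Doses – 20 µM single dose · Incubation – overnight compound and PED6 incubation · Technique – visual fluorescence microscopy scoring of gall bladder, gut · Read-out basis – visual per-well fluorescence inhibition score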

A short description of assay [9]: loss of swimming-algae plug formation – whole organism, Chlamydomonas reinhardtii, WT vs cilia-less mutant, absorbance, 96-well, primary screen (AID 463189;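 active = inhibition at or above 50% relative to wild type and mutant plate controls; inactive = inhibition below 50%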;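 note: 0% = wild type cc124 cells in DMSO and 100% = ciliumless bld1 mutant cells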). Conditions: Chlamydomonas reinhardtii gravitaxis, OD600 absorbance, 2 days; at 10 µM; stronger effect = higher value.
[10] abbreviates: measured here: cell density z-score.
Where [11] appears, read: measured here: nuclear c-Myc green intensity z-score.
Where [12] appears, read: measured here: nuclear pErk red intensity z-score, stronger effect = higher value.

The source made the active and inactive calls.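 Rule for the calls, unless noted: active = visually confirmed hit in the image check and inhibition above 20%; inconclusive = visually confirmed hit but inhibition not above 20%; inactive = no visual hit in the image check.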

Sequence of Voltage-gated potassium channel subunit beta-2 (Rattus norvegicus) (P62483 whole entry, looked up): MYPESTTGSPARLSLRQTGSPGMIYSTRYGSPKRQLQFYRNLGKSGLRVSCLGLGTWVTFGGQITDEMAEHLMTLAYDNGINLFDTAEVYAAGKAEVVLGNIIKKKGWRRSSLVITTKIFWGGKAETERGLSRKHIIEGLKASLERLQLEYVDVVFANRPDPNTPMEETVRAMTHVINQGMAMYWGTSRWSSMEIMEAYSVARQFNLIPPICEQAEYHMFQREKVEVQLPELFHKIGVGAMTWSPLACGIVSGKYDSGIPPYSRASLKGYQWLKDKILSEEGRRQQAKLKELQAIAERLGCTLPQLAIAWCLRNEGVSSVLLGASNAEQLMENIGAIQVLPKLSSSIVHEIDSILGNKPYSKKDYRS
Sequence of Dual specificity protein phosphatase 6 (Homo sapiens) (Q16828 whole entry, looked up): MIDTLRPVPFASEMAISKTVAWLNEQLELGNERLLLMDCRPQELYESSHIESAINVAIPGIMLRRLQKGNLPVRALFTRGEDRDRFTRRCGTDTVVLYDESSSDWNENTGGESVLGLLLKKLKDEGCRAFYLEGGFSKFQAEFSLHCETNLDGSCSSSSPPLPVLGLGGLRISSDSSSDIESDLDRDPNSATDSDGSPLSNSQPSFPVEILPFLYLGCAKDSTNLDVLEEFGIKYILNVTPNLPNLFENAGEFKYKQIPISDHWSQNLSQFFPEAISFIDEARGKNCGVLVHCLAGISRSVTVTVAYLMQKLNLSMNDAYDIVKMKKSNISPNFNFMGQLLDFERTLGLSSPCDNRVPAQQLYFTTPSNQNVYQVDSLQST
Sequence of Alpha-2C adrenergic receptor (Homo sapiens) (P18825 whole entry, looked up): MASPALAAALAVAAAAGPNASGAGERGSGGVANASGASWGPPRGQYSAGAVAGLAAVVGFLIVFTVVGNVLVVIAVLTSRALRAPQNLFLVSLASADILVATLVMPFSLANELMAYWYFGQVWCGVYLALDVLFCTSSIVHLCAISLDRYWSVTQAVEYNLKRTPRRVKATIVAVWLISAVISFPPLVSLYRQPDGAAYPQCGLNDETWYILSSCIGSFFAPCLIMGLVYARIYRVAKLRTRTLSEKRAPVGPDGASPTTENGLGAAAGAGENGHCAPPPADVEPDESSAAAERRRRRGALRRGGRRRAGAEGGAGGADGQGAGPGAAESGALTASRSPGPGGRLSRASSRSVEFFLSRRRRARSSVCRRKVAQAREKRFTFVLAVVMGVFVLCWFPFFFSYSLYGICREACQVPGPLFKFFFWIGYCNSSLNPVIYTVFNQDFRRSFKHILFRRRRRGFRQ

A word on the inhibition: it is the change of the read-out against control, counted positive when it falls. For `Cc1cc(C)n2c3c(c(C#N)c2n1)CC(C)(C)OC3`, the cell count in assay [1] was 670. Also, the inhibition is -7.2% (inactive) in [1], 55.6% (inactive) in assay [2], 11.3% (inactive) in assay [4] and 14.5% (inactive) in assay [9]. In addition, in assay [2], the nuclei count stood at 131%. The results for the z-score in [3] (setting [10]), in assay [3] (setting [11]) and in [3] (setting [12]) were 0.0106, -1.04 and -0.0691, respectively. Besides, the fluorescence slope in assay [5] was -0.327 (inactive). Also, the NADPH fluorescence slope in assay [6] is 2.8e-06 (inactive). Further, the slope in [7] is 0.00519 (inactive). The outcome in [8] was inactive.

Regarding `Cc1cc(OCCN2CCCCC2)nc2ccccc12`, in assay [1], the cell count came out at 482. Moreover, the inhibition in assay [1] is 6.3% (inactive); in assay [2], -39.5% (inactive); in assay [4], 26.3% (inactive); in [9], 39.2% (inactive). For the same molecule, the nuclei count in assay [2] stood at 95%. Also, the z-score in assay [3] (setting [10]) is 1.18; in [3] (setting [11]) it was -0.61; in assay [3] (setting [12]), -0.992. Further, the fluorescence slope in [5] was -0.332 (inactive). In addition, the NADPH fluorescence slope in assay [6] was 1.4e-05 (inactive). Moreover, in [7], the slope was 0.0054 (inactive). The result in assay [8] was inactive.

On to `CCN(CC)CCN1C(=O)C(=O)/C(=C(/O)c2ccc(F)cc2)C1c1cccnc1` (centres undefined), for which the cell count in [1] was found to be 488. Moreover, the inhibition in assay [1] is -18.4% (inactive); in assay [2], -35.7% (inactive); in assay [4], -2.47% (inactive); in assay [9], -7.28% (inactive). The molecule also displayed a nuclei count in [2] of 128%. For the same molecule, the values for the z-score in assay [3] (setting [10]), in assay [3] (setting [11]) and in [3] (setting [12]) were -0.0126, -0.441 and 0.45, respectively. Besides, the fluorescence slope in assay [5] was -0.493 (inactive). In addition, the NADPH fluorescence slope in [6] is -5.5e-05 (inactive). The slope in assay [7] was 0.00472 (inactive). In assay [8], the call was inactive.

Turning to `CCOc1ccc2c(C)nc(NC3=NC(C)(C)C=C(C)N3)nc2c1`, the cell count in assay [1] turned out to be 641. Further, the inhibition was -3.1% (inactive) in assay [1], 46.4% (inactive) in assay [2], -9.66% (inactive) in assay [4] and 19.3% (inactive) in assay [9]. The molecule further returned a nuclei count in assay [2] of 158%. Besides, the z-score is -1.28 in assay [3] (setting [10]), 1.6 in assay [3] (setting [11]) and 1.26 in assay [3] (setting [12]). The fluorescence slope in [5] is -0.373 (inactive). For the same molecule, in assay [6], the NADPH fluorescence slope is -4.2e-05 (inactive). In addition, in assay [7], the slope was 0.00624 (inactive). Moreover, in assay [8], the outcome was inactive.

Consider `CC1(C)CC(=O)C2=C(C1)N(Cc1ccco1)C(=O)C2(NC(=O)c1cccnc1)C(F)(F)F` (centres undefined), for which the cell count in assay [1] stood at 499. Also, the inhibition is -8.6% (inactive) in [1], -131% (inactive) in assay [2], 3.5% (inactive) in assay [4] and 0.823% (inactive) in [9]. Further, the nuclei count in [2] turned out to be 136%. Moreover, the z-score in assay [3] (setting [10]) was -1.48; in [3] (setting [11]) it was -1.13; in assay [3] (setting [12]), 0.615. Also, in assay [5], the fluorescence slope was -0.492 (inactive). For the same molecule, in assay [6], the NADPH fluorescence slope was -6.7e-05 (inactive). Besides, in assay [7], the slope was 0.00643 (inactive). Besides, in assay [8], the result was inactive.

For `CC(=O)N[C@H]1C[C@@H]1c1ccccc1`, the cell count in [1] was determined as 404. The inhibition in assay [1] is -8.9% (inactive); in assay [2], 0.6% (inactive); in assay [4], 6.04% (inactive); in assay [9], -14.5% (inactive). This molecule registered a nuclei count in assay [2] of 103%. Further, the figures for the z-score in assay [3] (setting [10]), in assay [3] (setting [11]) and in assay [3] (setting [12]) were 0.812, -0.111 and -1.93, respectively. Moreover, in assay [5], the fluorescence slope is -0.4 (inactive). Moreover, the NADPH fluorescence slope in [6] was 3.1e-05 (inactive). Besides, in assay [7], the slope was 0.00883 (inactive). Moreover, the molecule was called inactive in assay [8].

Turning to `CC(C)c1cc(NCCCN2CCOCC2)n2c(nc3ccccc32)c1C#N`, in [1], the cell count was 548. The inhibition is -21.3% (inactive) in assay [1], -6.2% (inactive) in assay [2], 6.51% (inactive) in [4] and 5.12% (inactive) in assay [9]. The nuclei count in assay [2] came out at 155%. Besides, the z-score in assay [3] (setting [10]) is 1.24; in assay [3] (setting [11]) it was -0.267; in assay [3] (setting [12]) it was -1.5. Further, in assay [5], the fluorescence slope is -0.342 (inactive). Besides, in [6], the NADPH fluorescence slope is -1.7e-06 (inactive). Moreover, the slope in assay [7] is 0.00382 (inactive). For the same molecule, the outcome in [8] was inactive.

For `CCCOc1cc(CN2CCCCC2)cc(C(C)=O)c1`, the cell count in [1] was determined as 662. Further, the inhibition is -7.2% (inactive) in [1], -40.5% (inactive) in assay [2], 15.1% (inactive) in assay [4] and 3.11% (inactive) in assay [9]. Besides, the nuclei count in assay [2] came out at 182%. The z-score in assay [3] (setting [10]) was 0.934; in assay [3] (setting [11]) it was -0.767; in assay [3] (setting [12]), 0.549. For the same molecule, the fluorescence slope in [5] is -0.493 (inactive). In addition, in [6], the NADPH fluorescence slope is -6.5e-05 (inactive). Also, in assay [7], the slope was 0.00496 (inactive). Also, the molecule was called inactive in assay [8].

With `CCCCn1c(C)cc2cc(O)ccc21`, the cell count in assay [1] came to 320. Besides, the inhibition in assay [1] was -9.2% (inactive); in assay [2] it was -73.6% (inactive); in [4], -8.76% (inactive); in [9], -7.64% (inactive). The nuclei count in [2] came out at 154%. Besides, the values for the z-score in [3] (setting [10]), in assay [3] (setting [11]) and in assay [3] (setting [12]) were -1.22, 2.41 and 1.37, respectively. For the same molecule, the fluorescence slope in [5] was -0.432 (inactive). In addition, the NADPH fluorescence slope in [6] is -0.000136 (inactive). Moreover, the slope in [7] is 0.00664 (inactive). Further, the outcome in [8] was inactive.

As for `CCCOc1ccc(C(C)=O)cc1CSCCC#N`, the cell count in [1] was found to be 298. For the same molecule, the inhibition in assay [1] was -26.4% (inactive); in assay [2], -186% (inactive); in assay [4] it was 7.01% (inactive); in assay [9] it was 17.2% (inactive). For the same molecule, the nuclei count in [2] was 136%. In addition, the values for the z-score in [3] (setting [10]), in assay [3] (setting [11]) and in assay [3] (setting [12]) were -0.222, -1.52 and 0.779, respectively. The fluorescence slope in assay [5] was -0.462 (inactive). Moreover, the NADPH fluorescence slope in assay [6] was -0.000379 (inactive). Further, the slope in assay [7] is 0.00586 (inactive). Besides, the result in assay [8] was inactive.

`CCOc1ccc(-n2c3nc4ccccc4nc3c3c(=O)n(Cc4ccco4)cnc32)cc1`: in assay [1], the cell count stood at 381. Further, the inhibition in assay [1] is -13% (inactive); in [2] it was -105% (inactive); in [4], -7.01% (inactive); in assay [9] it was -0.886% (inactive). The molecule further registered a nuclei count in [2] of 171%. Also, the z-score in assay [3] (setting [10]) was 0.174; in assay [3] (setting [11]) it was 0.579; in [3] (setting [12]), -1.27. In addition, in [5], the fluorescence slope was -0.417 (inactive). Also, the NADPH fluorescence slope in assay [6] is -0.000107 (inactive). In addition, in assay [7], the slope was 0.00519 (inactive). Besides, the molecule was classed as inactive in assay [8].

Take `CCCCCCn1cc(C(=O)O)c(=O)c2ccccc21`: the cell count in [1] was found to be 426. In addition, the inhibition is -5.3% (inactive) in [1], -95% (inactive) in [2], -7.28% (inactive) in assay [4] and -8.24% (inactive) in [9]. The nuclei count in assay [2] amounted to 158%. Moreover, the z-score was -1.56 in assay [3] (setting [10]), 1.61 in assay [3] (setting [11]) and 1.42 in assay [3] (setting [12]). For the same molecule, the fluorescence slope in [5] was -0.402 (inactive). In addition, in [6], the NADPH fluorescence slope is -1.4e-06 (inactive). Also, the slope in [7] is 0.00525 (inactive). The result in [8] was inactive.

Turning to `CCOC(=O)c1[nH]c2cc3c(cc2c1NC(=O)CN1CCC2(CC1)OCCO2)OCO3`, in [1], the cell count is 466. Besides, the inhibition is -3.8% (inactive) in assay [1], 7.6% (inactive) in assay [2], 22.8% (inactive) in [4] and -16.4% (inactive) in assay [9]. The molecule also displayed a nuclei count in assay [2] of 111%. Moreover, the z-score in assay [3] (setting [10]) is 0.45; in assay [3] (setting [11]), 1.98; in assay [3] (setting [12]), -0.82. For the same molecule, the fluorescence slope in assay [5] was -0.0748 (inactive). In addition, in assay [6], the NADPH fluorescence slope was 5.8e-07 (inactive). Moreover, the slope in assay [7] is 0.00639 (inactive). Besides, the call in [8] was inactive.
